Experimental data reported in ChEMBL document CHEMBL4043255, “Design, synthesis and biological evaluation of novel histone deacetylase inhibitors incorporating 4-aminoquinazolinyl systems as capping groups” (Bioorg Med Chem Lett, 2017).

Assays:
[1] = Inhibition of HDAC in human HeLa nuclear extract using Fluor de Lys as substrate after 15 mins by fluorescence assay
PC-3 = test: Anti-proliferative activity against human PC3 cells after 48 hrs by MTT assay; type: functional, cell-based; conditions: PC-3, 48 h
MDA-MB-231 = test: Anti-proliferative activity against human MDA-MB-231 cells after 48 hrs by MTT assay; type: functional, cell-based; conditions: MDA-MB-231, 48 h
MRC5 = test: Anti-proliferative activity against human MRC5 cells after 48 hrs by MTT assay; type: ADME, cell-based; conditions: MRC5, 48 h
K562 = test: Anti-proliferative activity against human K562 cells after 48 hrs by MTT assay; type: functional, cell-based; conditions: K562, 48 h
[2] = target: T1, Protein deacetylase HDAC6 (Homo sapiens, UniProt Q9UBN7); test: Inhibition of HDAC6 (unknown origin)
T1 sequence (Q9UBN7 whole entry): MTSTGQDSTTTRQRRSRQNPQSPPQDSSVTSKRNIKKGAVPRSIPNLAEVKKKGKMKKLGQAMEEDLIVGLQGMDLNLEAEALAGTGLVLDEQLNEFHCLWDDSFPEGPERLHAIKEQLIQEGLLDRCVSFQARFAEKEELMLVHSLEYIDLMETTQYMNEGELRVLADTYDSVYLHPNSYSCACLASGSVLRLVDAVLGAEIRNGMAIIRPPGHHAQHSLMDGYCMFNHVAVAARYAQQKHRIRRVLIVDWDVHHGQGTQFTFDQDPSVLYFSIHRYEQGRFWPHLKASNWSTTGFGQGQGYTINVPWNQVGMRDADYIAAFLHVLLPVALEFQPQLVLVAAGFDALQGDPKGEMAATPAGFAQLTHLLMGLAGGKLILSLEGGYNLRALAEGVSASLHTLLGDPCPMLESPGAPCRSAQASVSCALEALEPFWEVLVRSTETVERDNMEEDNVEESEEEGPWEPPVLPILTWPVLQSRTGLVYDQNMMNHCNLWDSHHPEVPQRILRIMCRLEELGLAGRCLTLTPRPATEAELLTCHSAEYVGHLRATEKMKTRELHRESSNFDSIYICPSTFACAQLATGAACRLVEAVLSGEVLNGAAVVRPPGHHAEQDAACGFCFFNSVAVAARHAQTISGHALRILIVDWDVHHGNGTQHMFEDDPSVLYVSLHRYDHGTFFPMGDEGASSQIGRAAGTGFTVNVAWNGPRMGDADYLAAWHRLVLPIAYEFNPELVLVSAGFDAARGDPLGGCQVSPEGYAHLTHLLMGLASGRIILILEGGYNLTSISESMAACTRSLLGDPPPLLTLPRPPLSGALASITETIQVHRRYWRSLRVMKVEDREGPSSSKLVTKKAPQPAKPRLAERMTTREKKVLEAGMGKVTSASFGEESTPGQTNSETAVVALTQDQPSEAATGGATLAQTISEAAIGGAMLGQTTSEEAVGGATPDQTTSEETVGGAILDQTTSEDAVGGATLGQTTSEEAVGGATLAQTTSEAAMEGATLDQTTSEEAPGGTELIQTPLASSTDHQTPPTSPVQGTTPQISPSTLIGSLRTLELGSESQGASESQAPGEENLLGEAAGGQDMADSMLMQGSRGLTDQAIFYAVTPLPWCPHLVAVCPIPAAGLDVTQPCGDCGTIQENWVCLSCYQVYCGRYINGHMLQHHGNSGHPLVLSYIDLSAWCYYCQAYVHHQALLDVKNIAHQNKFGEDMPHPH

Histone deacetylase 8 = target: T2, Histone deacetylase 8 (Homo sapiens, UniProt Q9BY41); test: Inhibition of HDAC8 (unknown origin)
T2 sequence (Q9BY41 whole entry): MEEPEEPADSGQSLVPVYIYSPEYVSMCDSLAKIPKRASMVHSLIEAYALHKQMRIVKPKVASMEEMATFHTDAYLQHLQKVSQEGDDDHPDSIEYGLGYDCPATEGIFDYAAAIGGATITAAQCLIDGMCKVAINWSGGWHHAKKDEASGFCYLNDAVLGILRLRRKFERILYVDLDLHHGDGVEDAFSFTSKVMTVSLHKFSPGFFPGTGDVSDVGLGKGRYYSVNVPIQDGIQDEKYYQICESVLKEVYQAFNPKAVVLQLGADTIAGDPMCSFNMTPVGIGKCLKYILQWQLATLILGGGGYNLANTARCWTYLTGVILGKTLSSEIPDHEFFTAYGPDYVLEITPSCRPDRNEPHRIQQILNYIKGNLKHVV

HCT-116 = test: Anti-proliferative activity against human HCT116 cells after 48 hrs by MTT assay; type: functional, cell-based; conditions: HCT-116, 48 h
[3] = target: Voltage-gated inwardly rectifying potassium channel KCNH2 (Homo sapiens, UniProt Q12809); test: Inhibition of recombinant human ERG expressed in HEK293 cells at -80 mV holding potential measured for 9 mins by Qpatch clamp method; type: cell-based
Sequence of Voltage-gated inwardly rectifying potassium channel KCNH2 (Q12809 whole entry): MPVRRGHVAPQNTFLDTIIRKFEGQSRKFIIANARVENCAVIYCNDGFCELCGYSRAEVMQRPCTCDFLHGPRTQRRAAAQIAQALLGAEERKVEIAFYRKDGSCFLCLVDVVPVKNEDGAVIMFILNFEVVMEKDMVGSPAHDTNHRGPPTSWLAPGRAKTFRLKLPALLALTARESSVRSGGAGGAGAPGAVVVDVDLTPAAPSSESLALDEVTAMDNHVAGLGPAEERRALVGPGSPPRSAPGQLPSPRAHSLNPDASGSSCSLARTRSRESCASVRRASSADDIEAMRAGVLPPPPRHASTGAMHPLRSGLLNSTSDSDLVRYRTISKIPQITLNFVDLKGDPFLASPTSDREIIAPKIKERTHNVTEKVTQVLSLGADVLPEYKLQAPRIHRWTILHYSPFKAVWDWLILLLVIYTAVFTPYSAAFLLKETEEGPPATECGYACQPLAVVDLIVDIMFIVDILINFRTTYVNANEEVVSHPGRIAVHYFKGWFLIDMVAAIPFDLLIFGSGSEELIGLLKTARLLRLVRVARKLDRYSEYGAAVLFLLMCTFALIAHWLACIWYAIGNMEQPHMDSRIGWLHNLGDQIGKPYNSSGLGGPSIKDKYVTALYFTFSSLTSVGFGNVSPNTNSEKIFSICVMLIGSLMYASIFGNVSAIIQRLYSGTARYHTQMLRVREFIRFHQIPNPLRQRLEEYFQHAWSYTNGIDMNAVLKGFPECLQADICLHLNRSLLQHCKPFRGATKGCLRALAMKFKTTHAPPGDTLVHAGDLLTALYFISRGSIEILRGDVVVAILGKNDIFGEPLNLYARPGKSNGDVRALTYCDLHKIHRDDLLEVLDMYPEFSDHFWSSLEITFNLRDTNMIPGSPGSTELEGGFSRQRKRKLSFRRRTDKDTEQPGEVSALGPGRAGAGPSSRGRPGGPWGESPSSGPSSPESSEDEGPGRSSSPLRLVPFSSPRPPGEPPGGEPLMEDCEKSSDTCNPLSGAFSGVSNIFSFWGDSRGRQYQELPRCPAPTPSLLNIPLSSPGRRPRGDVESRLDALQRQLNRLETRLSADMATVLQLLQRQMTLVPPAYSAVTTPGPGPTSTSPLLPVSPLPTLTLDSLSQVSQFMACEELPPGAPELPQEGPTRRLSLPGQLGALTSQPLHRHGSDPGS

Histone deacetylase 1 = Histone deacetylase 1 (Homo sapiens, UniProt Q13547); test: Inhibition of HDAC1 (unknown origin)
Sequence of Histone deacetylase 1 (Q13547 whole entry): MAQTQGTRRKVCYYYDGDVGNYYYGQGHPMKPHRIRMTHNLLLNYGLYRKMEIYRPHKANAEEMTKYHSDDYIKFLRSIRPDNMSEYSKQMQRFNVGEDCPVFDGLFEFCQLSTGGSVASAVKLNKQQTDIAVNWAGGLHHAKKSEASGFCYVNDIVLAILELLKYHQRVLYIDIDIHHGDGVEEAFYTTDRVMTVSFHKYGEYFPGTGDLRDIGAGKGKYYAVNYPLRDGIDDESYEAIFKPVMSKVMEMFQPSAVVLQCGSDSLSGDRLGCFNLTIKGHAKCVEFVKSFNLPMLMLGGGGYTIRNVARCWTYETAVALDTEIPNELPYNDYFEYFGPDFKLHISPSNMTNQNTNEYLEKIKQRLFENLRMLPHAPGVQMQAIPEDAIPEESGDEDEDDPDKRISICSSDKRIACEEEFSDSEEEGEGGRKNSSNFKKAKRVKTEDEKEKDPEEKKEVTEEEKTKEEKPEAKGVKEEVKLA

A549 [4] = test: Anti-proliferative activity against human A549 cells after 48 hrs by MTT assay; type: functional, cell-based; conditions: A549, 48 h
in vivo [5] = conditions: Sprague-Dawley, rat, po, 20 mg/kg
in vivo [6] = conditions: Sprague-Dawley, rat, iv, 2 mg/kg
[7] = Clearance in Sprague-Dawley rat at 2 mg/kg, iv by HPLC method; type: ADME, organism-based; conditions: in vivo
How it was run: (§1)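 Female Sprague-Dawley rats were dosed with the compound at 2 mg/kg iv (for clearance and terminal half-life) or 20 mg/kg orally (for Cmax, Tmax and oral bioavailability). Blood was collected at various time points up to 24 h, and plasma was analyzed by HPLC coupled to triple quadrupole mass spectrometry.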

[8] = Tmax in Sprague-Dawley rat at 20 mg/kg, po by HPLC method; type: ADME, organism-based; conditions: in vivo; how it was run: as §1
[9] = Cmax in Sprague-Dawley rat at 20 mg/kg, po by HPLC method; type: ADME, organism-based; set-up: dose 20 mg/kg, route oral; conditions: in vivo; how it was run: as §1
Mus musculus = test: Toxicity in mouse xenografted with human A549 cells at 20 to 40 mg/kg, ip administered once every other day for 21 days; type: organism-based; conditions: in vivo, 504 h
How it was run: (§2)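 Mice bearing non-small cell lung cancer A549 xenografts were given the compound ip at 20 or 40 mg/kg once every other day for a 21-day efficacy study.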

A549 [10] = test: Antitumor activity against human A549 cells xenografted in mouse assessed as tumor growth inhibition at 20 mg/kg, ip administered once every other day for 21 days relative to control; type: functional; conditions: 504 h, read-out: TGI; how it was run: as §2
[11] = Terminal half life in Sprague-Dawley rat at 2 mg/kg, iv by HPLC method; type: ADME, organism-based; conditions: in vivo, read-out: beta t1/2 (converted); how it was run: as §1
A549 [12] = test: Antitumor activity against human A549 cells xenografted in mouse assessed as tumor growth inhibition at 40 mg/kg, ip administered once every other day for 21 days relative to control; type: functional; conditions: 504 h, read-out: TGI; how it was run: as §2
[13] = Oral bioavailability in Sprague-Dawley rat at 20 mg/kg by HPLC method; type: ADME, organism-based; conditions: in vivo; how it was run: as §1

Compound `O=C(CCCCCCNc1ncnc2cc(F)ccc12)NO` has an IC50 [1] of 20.7 nM.

Compound `O=C(CCCCCCNc1ncnc2cc(Cl)ccc12)NO` has an IC50 [1] of 24.2 nM.

For `O=C(CCCCCCNC(=O)c1ccccc1)NO`, the IC50 [1] was > 2000 nM.

Work on `O=C(CCCCCNc1ncnc2ccccc12)NO` yielded an IC50 [1] of 41.2 nM.

`Cc1cccc2c(NCCCCCCC(=O)NO)ncnc12` gave an IC50 [1] of 55.2 nM.

Work on `COc1cc2ncnc(NCCCCCCC(=O)NO)c2cc1OC` yielded an IC50 [1] of 13.1 nM.

`O=C(CCCCCCNc1ncnc2ccc(F)cc12)NO` showed an IC50 (PC-3) of 1020 nM, an IC50 [1] of 8.17 nM and an IC50 (MDA-MB-231) of 490 nM. It also gave an IC50 (MRC5) of 76500 nM, an IC50 (K562) of 860 nM and an IC50 [2] of 8 nM. For the same compound, the IC50 (Histone deacetylase 8) was 1460 nM, the IC50 (HCT-116) was 3450 nM and the IC50 [3] was > 30000 nM. It also gave an IC50 (Histone deacetylase 1) of 13 nM and an IC50 (A549 [4]) of 147 nM.

Work on `Cc1ccc2ncnc(NCCCCCCC(=O)NO)c2c1` yielded an IC50 [1] of 20.2 nM.

`COc1cc2ncnc(NCCCCCC(=O)NO)c2cc1OC` showed an IC50 [1] of 10.5 nM.

Work on `O=C(CCCCCCNc1ncnc2ccccc12)NO` yielded an IC50 [1] of 33.8 nM.

`O=C(CCCCCCC(=O)Nc1ccccc1)NO` [VORINOSTAT] gave an IC50 (PC-3) of 2920 nM, a bioavailability (in vivo [5]) of 11% and a half-life (in vivo [6]) of 12 min.

With `COCCOc1cc2ncnc(NCCCCCCC(=O)NO)c2cc1OCCOC` the IC50 [1] was 152 nM.

In the case of `O=C(CCCCCCNc1ncnc2ccc(Cl)cc12)NO`, the clearance [7] is reported as 53 mL/min/kg, the IC50 (PC-3) is reported as 760 nM and the Tmax [8] is reported as 15 min. For the same compound, the Cmax [9] was 146 ng/mL, the IC50 [1] was 3.08 nM and the Activity (Mus musculus) was “Non-Toxic”. The IC50 (MDA-MB-231) was 170 nM, the IC50 (MRC5) was 54900 nM and the inhibition in vivo at 20 mg/kg (A549 [10]) was 53.1%. It also gave a half-life [11] of 172 min, an IC50 (K562) of 1210 nM and an inhibition in vivo at 40 mg/kg (A549 [12]) of 76.4%. The IC50 [2] was 7 nM, the IC50 (Histone deacetylase 8) was 1970 nM and the bioavailability [13] was 16.8%. The IC50 (HCT-116) was 2110 nM, the IC50 [3] was > 30000 nM and the IC50 (Histone deacetylase 1) was 11 nM. It also gave an IC50 (A549 [4]) of 80 nM.

Work on `Nc1ccc2ncnc(NCCCCCCC(=O)NO)c2c1` yielded an IC50 [1] of 12.1 nM.

Compound `O=C(CCCCCCNc1ncnc2ccc([N+](=O)[O-])cc12)NO` has an IC50 [1] of 22.9 nM.
